According to ChEMBL document CHEMBL3784993, “Synthesis and anticancer activity of some 5-fluoro-2'-deoxyuridine phosphoramidates” (Bioorg Med Chem, 2016):

tested on: HeLa; assay: Cytotoxicity against human HeLa cells after 72 hrs in presence of human recombinant cytochrome P450 isoform mixture by SRB assay; assay type: functional, cell-based; conditions: not given

Compared with `[N-]=[N+]=NCCCCNP(=O)(OC[C@H]1O[C@@H](n2cc(F)c(=O)[nH]c2=O)C[C@@H]1O)Oc1ccc(Cl)cc1` (stereo partly specified), `CCCCNP(=O)(OC[C@H]1O[C@@H](n2cc(F)c(=O)[nH]c2=O)C[C@@H]1O)Oc1ccc(Cl)cc1` (stereo partly specified) is higher in IC50: 20.6 µM for the first, greater than 100 µM for the second.

`CC(C)(C)OC(=O)O[C@H]1C[C@H](n2cc(F)c(=O)[nH]c2=O)O[C@@H]1COP(=O)(NCCCN=[N+]=[N-])Oc1ccc(Cl)cc1` (stereo partly specified) and `CC(C)(C)OC(=O)O[C@H]1C[C@H](n2cc(F)c(=O)[nH]c2=O)O[C@@H]1COP(=O)(NCCCCN=[N+]=[N-])Oc1ccc(Cl)cc1` (stereo partly specified) are within 1.5-fold of each other in IC50: 24.1 µM for the first, 17.7 µM for the second.

`CCCNP(=O)(OC[C@H]1O[C@@H](n2cc(F)c(=O)[nH]c2=O)C[C@@H]1O)Oc1ccc(Cl)cc1` (stereo partly specified) and `CCCNP(=O)(OC[C@H]1O[C@@H](n2cc(F)c(=O)[nH]c2=O)C[C@@H]1OC(=O)OC(C)(C)C)Oc1ccc(Cl)cc1` (stereo partly specified) are within 1.5-fold of each other in IC50: 45.9 µM for the first, 45.2 µM for the second.

tested on: MCF7; assay: Cytotoxicity against human MCF7cells after 72 hrs by SRB assay; assay type: functional, cell-based; conditions: MCF7, 72 h

Going from `[N-]=[N+]=NCCCCNP(=O)(OC[C@H]1O[C@@H](n2cc(F)c(=O)[nH]c2=O)C[C@@H]1O)Oc1ccc(Cl)cc1` (stereo partly specified) to `CCCCNP(=O)(OC[C@H]1O[C@@H](n2cc(F)c(=O)[nH]c2=O)C[C@@H]1O)Oc1ccc(Cl)cc1` (stereo partly specified), the IC50 rises from 67.6 µM to greater than 100 µM.

First: CC(C)(C)OC(=O)O[C@H]1C[C@H](n2cc(F)c(=O)[nH]c2=O)O[C@@H]1COP(=O)(NCCCN=[N+]=[N-])Oc1ccc(Cl)cc1 (stereo partly specified)
Second: CC(C)(C)OC(=O)O[C@H]1C[C@H](n2cc(F)c(=O)[nH]c2=O)O[C@@H]1COP(=O)(NCCCCN=[N+]=[N-])Oc1ccc(Cl)cc1 (stereo partly specified)
The IC50 of the first is 1.7-fold higher: 58.5 µM for the first, 35.4 µM for the second.

`CCCNP(=O)(OC[C@H]1O[C@@H](n2cc(F)c(=O)[nH]c2=O)C[C@@H]1O)Oc1ccc(Cl)cc1` (stereo partly specified) and `CCCNP(=O)(OC[C@H]1O[C@@H](n2cc(F)c(=O)[nH]c2=O)C[C@@H]1OC(=O)OC(C)(C)C)Oc1ccc(Cl)cc1` (stereo partly specified) are within 1.5-fold of each other in IC50: 27.2 µM for the first, 20.8 µM for the second.

tested on: KB; assay: Cytotoxicity against human KB cells after 72 hrs by SRB assay; assay type: functional, cell-based; conditions: not given
Procedure, shortened: (§1)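 SRB protein-stain assay. Cells were seeded at about 10,000 per well and grown 24 h to a partial monolayer. They were then exposed for 72 h at 37 °C (5% CO2, 90% RH) to six concentrations: 0.1, 0.2, 1, 2, 10 and 20 µM. Final DMSO was ≤0.1%. Cells were TCA-fixed and stained with 0.4% SRB, and OD was read at 490 nm. Survival was expressed versus untreated cells. Cytarabine served as internal standard, with three experiments.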

First: [N-]=[N+]=NCCCCNP(=O)(OC[C@H]1O[C@@H](n2cc(F)c(=O)[nH]c2=O)C[C@@H]1O)Oc1ccc(Cl)cc1 (stereo partly specified)
Second: CCCCNP(=O)(OC[C@H]1O[C@@H](n2cc(F)c(=O)[nH]c2=O)C[C@@H]1O)Oc1ccc(Cl)cc1 (stereo partly specified)
The IC50 of the first is lower: 71.3 µM for the first, greater than 100 µM for the second. The first is the more potent here.

Compared with `CC(C)(C)OC(=O)O[C@H]1C[C@H](n2cc(F)c(=O)[nH]c2=O)O[C@@H]1COP(=O)(NCCCN=[N+]=[N-])Oc1ccc(Cl)cc1` (stereo partly specified), `CC(C)(C)OC(=O)O[C@H]1C[C@H](n2cc(F)c(=O)[nH]c2=O)O[C@@H]1COP(=O)(NCCCCN=[N+]=[N-])Oc1ccc(Cl)cc1` (stereo partly specified) is 1.5-fold lower in IC50: 54.9 µM for the first, 35.6 µM for the second. The second is the more potent here.

Compared with `CCCNP(=O)(OC[C@H]1O[C@@H](n2cc(F)c(=O)[nH]c2=O)C[C@@H]1O)Oc1ccc(Cl)cc1` (stereo partly specified), `CCCNP(=O)(OC[C@H]1O[C@@H](n2cc(F)c(=O)[nH]c2=O)C[C@@H]1OC(=O)OC(C)(C)C)Oc1ccc(Cl)cc1` (stereo partly specified) is 1.9-fold lower in IC50: 50.4 µM for the first, 27.2 µM for the second.

tested on: not listed separately; assay: Cytotoxicity against HDF cells after 72 hrs by SRB assay; assay type: cell-based; conditions: Homo sapiens

`[N-]=[N+]=NCCCCNP(=O)(OC[C@H]1O[C@@H](n2cc(F)c(=O)[nH]c2=O)C[C@@H]1O)Oc1ccc(Cl)cc1` (stereo partly specified) and `CCCCNP(=O)(OC[C@H]1O[C@@H](n2cc(F)c(=O)[nH]c2=O)C[C@@H]1O)Oc1ccc(Cl)cc1` (stereo partly specified) cannot be ordered by IC50: greater than 100 µM for the first, greater than 100 µM for the second.

`CC(C)(C)OC(=O)O[C@H]1C[C@H](n2cc(F)c(=O)[nH]c2=O)O[C@@H]1COP(=O)(NCCCN=[N+]=[N-])Oc1ccc(Cl)cc1` (stereo partly specified) and `CC(C)(C)OC(=O)O[C@H]1C[C@H](n2cc(F)c(=O)[nH]c2=O)O[C@@H]1COP(=O)(NCCCCN=[N+]=[N-])Oc1ccc(Cl)cc1` (stereo partly specified) are within 1.5-fold of each other in IC50: 57.2 µM for the first, 48.3 µM for the second.

`CCCNP(=O)(OC[C@H]1O[C@@H](n2cc(F)c(=O)[nH]c2=O)C[C@@H]1O)Oc1ccc(Cl)cc1` (stereo partly specified) and `CCCNP(=O)(OC[C@H]1O[C@@H](n2cc(F)c(=O)[nH]c2=O)C[C@@H]1OC(=O)OC(C)(C)C)Oc1ccc(Cl)cc1` (stereo partly specified) are within 1.5-fold of each other in IC50: 61 µM for the first, 61.1 µM for the second.

tested on: HeLa; assay: Cytotoxicity against human HeLa cells after 72 hrs by SRB assay; assay type: functional, cell-based; conditions: not given; procedure, shortened: as §1

Going from `[N-]=[N+]=NCCCCNP(=O)(OC[C@H]1O[C@@H](n2cc(F)c(=O)[nH]c2=O)C[C@@H]1O)Oc1ccc(Cl)cc1` (stereo partly specified) to `CCCCNP(=O)(OC[C@H]1O[C@@H](n2cc(F)c(=O)[nH]c2=O)C[C@@H]1O)Oc1ccc(Cl)cc1` (stereo partly specified), the IC50 rises from 72.1 µM to greater than 100 µM.

`CC(C)(C)OC(=O)O[C@H]1C[C@H](n2cc(F)c(=O)[nH]c2=O)O[C@@H]1COP(=O)(NCCCN=[N+]=[N-])Oc1ccc(Cl)cc1` (stereo partly specified) and `CC(C)(C)OC(=O)O[C@H]1C[C@H](n2cc(F)c(=O)[nH]c2=O)O[C@@H]1COP(=O)(NCCCCN=[N+]=[N-])Oc1ccc(Cl)cc1` (stereo partly specified) are within 1.5-fold of each other in IC50: 52.5 µM for the first, 36 µM for the second.

`CCCNP(=O)(OC[C@H]1O[C@@H](n2cc(F)c(=O)[nH]c2=O)C[C@@H]1O)Oc1ccc(Cl)cc1` (stereo partly specified) and `CCCNP(=O)(OC[C@H]1O[C@@H](n2cc(F)c(=O)[nH]c2=O)C[C@@H]1OC(=O)OC(C)(C)C)Oc1ccc(Cl)cc1` (stereo partly specified) are within 1.5-fold of each other in IC50: 50.2 µM for the first, 49.3 µM for the second.

tested on: HepG2; assay: Cytotoxicity against human HepG2 cells after 72 hrs by SRB assay; assay type: functional, cell-based; conditions: HepG2, 72 h

`[N-]=[N+]=NCCCCNP(=O)(OC[C@H]1O[C@@H](n2cc(F)c(=O)[nH]c2=O)C[C@@H]1O)Oc1ccc(Cl)cc1` (stereo partly specified) and `CCCCNP(=O)(OC[C@H]1O[C@@H](n2cc(F)c(=O)[nH]c2=O)C[C@@H]1O)Oc1ccc(Cl)cc1` (stereo partly specified) cannot be ordered by IC50: greater than 100 µM for the first, greater than 100 µM for the second.

`CC(C)(C)OC(=O)O[C@H]1C[C@H](n2cc(F)c(=O)[nH]c2=O)O[C@@H]1COP(=O)(NCCCN=[N+]=[N-])Oc1ccc(Cl)cc1` (stereo partly specified) and `CC(C)(C)OC(=O)O[C@H]1C[C@H](n2cc(F)c(=O)[nH]c2=O)O[C@@H]1COP(=O)(NCCCCN=[N+]=[N-])Oc1ccc(Cl)cc1` (stereo partly specified) are within 1.5-fold of each other in IC50: 46.9 µM for the first, 58.9 µM for the second.

Compared with `CCCNP(=O)(OC[C@H]1O[C@@H](n2cc(F)c(=O)[nH]c2=O)C[C@@H]1O)Oc1ccc(Cl)cc1` (stereo partly specified), `CCCNP(=O)(OC[C@H]1O[C@@H](n2cc(F)c(=O)[nH]c2=O)C[C@@H]1OC(=O)OC(C)(C)C)Oc1ccc(Cl)cc1` (stereo partly specified) is 1.6-fold lower in IC50: 41.9 µM for the first, 26 µM for the second. The second is the more potent here.
